ChEMBL document CHEMBL1122522, “Conformationally restricted retinoids” (1984)

Tests used:
[1] = tested on: Cricetinae gen. sp.; experiment: Activity of compound the was expressed as ratio of active hamster tracheal organ cultures(TOC) to the total cultures at 10e-10 M concentration; 3/14; format: functional, Cricetulus griseus, Trachea
Method in brief: (§1)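 Tracheal organ cultures came from vitamin A-deficient hamsters. Each culture was scored for reversal of keratinization and reported as active cultures out of total cultures at each retinoid concentration tested (10⁻⁸ to 10⁻¹² M). The protocol followed earlier published methods.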

[2] = tested on: Cricetinae gen. sp.; experiment: Molarity required to effect reversal of keratinization in 50% of cultures.; format: functional, Cricetulus griseus
[3] = tested on: Cricetinae gen. sp.; experiment: Activity of compound the was expressed as ratio of active hamster tracheal organ cultures(TOC) to the total cultures at 10e-8 M concentration; 8/8; format: functional, Cricetulus griseus, Trachea; method in brief: as §1
[4] = tested on: Cricetinae gen. sp.; experiment: Activity of compound the was expressed as ratio of active hamster tracheal organ cultures(TOC) to the total cultures at 10e-9 M concentration; 8/14; format: functional, Cricetulus griseus, Trachea; method in brief: as §1
[5] = molecular target: T1, Ornithine decarboxylase (Mus musculus) (UniProt P00860); experiment: Inhibition of the induction of ornithine decarboxylase in mouse epidermis by the tumor promoter 12-O-tetradecanoylphorbol-13-acetate (ODC) at dose 17 nmol * p<0.05
T1 sequence (whole entry): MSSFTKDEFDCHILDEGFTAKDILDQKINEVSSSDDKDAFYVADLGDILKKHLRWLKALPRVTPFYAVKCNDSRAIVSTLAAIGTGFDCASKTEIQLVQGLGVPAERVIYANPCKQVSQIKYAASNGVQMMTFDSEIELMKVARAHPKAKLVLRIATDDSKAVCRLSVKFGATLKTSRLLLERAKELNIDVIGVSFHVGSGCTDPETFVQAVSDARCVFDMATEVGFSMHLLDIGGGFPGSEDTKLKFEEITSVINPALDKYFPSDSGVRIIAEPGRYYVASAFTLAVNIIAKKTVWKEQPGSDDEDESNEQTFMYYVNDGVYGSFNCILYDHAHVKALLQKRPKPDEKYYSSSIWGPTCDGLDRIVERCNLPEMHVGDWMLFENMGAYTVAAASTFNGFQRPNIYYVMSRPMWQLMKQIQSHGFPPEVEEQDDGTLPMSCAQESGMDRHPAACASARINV

[6] = molecular target: T1, Ornithine decarboxylase (Mus musculus); experiment: Inhibition of the induction of ornithine decarboxylase in mouse epidermis by the tumor promoter 12-O-tetradecanoylphorbol-13-acetate (ODC) at dose 1.7 nmol * p<0.02
[7] = tested on: Cricetinae gen. sp.; experiment: Activity of compound the was expressed as ratio of active hamster tracheal organ cultures(TOC) to the total cultures at 10e-10 M concentration; 1/7; format: functional, Cricetulus griseus, Trachea; method in brief: as §1
[8] = tested on: Cricetinae gen. sp.; experiment: Activity of compound the was expressed as ratio of active hamster tracheal organ cultures(TOC) to the total cultures at 10e-9 M concentration; 2/7; format: functional, Cricetulus griseus, Trachea; method in brief: as §1
[9] = tested on: Cricetinae gen. sp.; experiment: Activity of compound the was expressed as ratio of active hamster tracheal organ cultures(TOC) to the total cultures at 10e-8 M concentration; 3/7; format: functional, Cricetulus griseus, Trachea; method in brief: as §1
[10] = molecular target: T1, Ornithine decarboxylase (Mus musculus); experiment: Inhibition of the induction of ornithine decarboxylase in mouse epidermis by the tumor promoter 12-O-tetradecanoylphorbol-13-acetate (ODC) at dose 17 nmol * * inhibition not significant
[11] = molecular target: T1, Ornithine decarboxylase (Mus musculus); experiment: Inhibition of the induction of ornithine decarboxylase in mouse epidermis by the tumor promoter 12-O-tetradecanoylphorbol-13-acetate (ODC) at dose 1.7 nmol * * inhibition not significant
[12] = tested on: Cricetinae gen. sp.; experiment: Activity of compound the was expressed as ratio of active hamster tracheal organ cultures(TOC) to the total cultures at 10e-10 M concentration; 6/13; format: functional, Cricetulus griseus, Trachea; method in brief: as §1
[13] = tested on: Cricetinae gen. sp.; experiment: Activity of compound the was expressed as ratio of active hamster tracheal organ cultures(TOC) to the total cultures at 10e-11 M concentration; 1/5; format: functional, Cricetulus griseus, Trachea; method in brief: as §1
[14] = tested on: Cricetinae gen. sp.; experiment: Activity of compound the was expressed as ratio of active hamster tracheal organ cultures(TOC) to the total cultures at 10e-9 M concentration; 11/12; format: functional, Cricetulus griseus, Trachea; method in brief: as §1
[15] = tested on: Cricetinae gen. sp.; experiment: Activity of compound the was expressed as ratio of active hamster tracheal organ cultures(TOC) to the total cultures at 10e-8 M concentration; 7/7; format: functional, Cricetulus griseus, Trachea; details: at 0.01 µM

| inhibition [5] | inhibition [6] | inhibition [10] | inhibition [11] | SMILES | Activity [1] | ED50 [2] | Activity [3] | Activity [4] | Activity [7] | Activity [8] | Activity [9] | Activity [12] | Activity [13] | Activity [14] | Activity [15] |
| --- | --- | --- | --- | --- | --- | --- | --- | --- | --- | --- | --- | --- | --- | --- | --- |
| 69% | 33% | – | – | C/C(=C\c1ccc(C(=O)O)cc1)c1ccc2c(c1)C1CCC2C1 (configuration not stated) | 3% | 6e-10 | 8% | 57% | – | – | – | – | – | – | – |
| – | – | 4% | 0% | CCOC(=O)c1ccc([C@H]2CC2c2ccc3c(c2)C2CCC3C2)cc1 (some centres not stated) | – | >1e-08 | – | – | 1% | 29% | 3% | – | – | – | – |
| – | – | – | – | CC1=C(/C=C/c2ccc3cc(C(=O)O)ccc3c2)C(C)(C)CCC1 | – | 1e-10 | – | – | – | – | – | 6% | 1% | 92% | 7% |
